Measured values pooled from the literature.
PADI4: Protein-arginine deiminase type-4 (PADI4, Homo sapiens, UniProt Q9UM07)
ART1: ART1 (Homo sapiens, UniProt P52961)
GUK1: GUK1 (Homo sapiens, UniProt Q16774)
CA9: Carbonic anhydrase 9 (CA9, Homo sapiens, UniProt Q16790)

Structure (SMILES)	target	read-out	action	method	notes	measurement	value
Cc1cc(C)nc(Nc2ccc(C(=O)N[C@@H](CCCNC(=N)CCl)C(=O)NCc3ccccc3)cn2)c1	PADI4	enzyme activity	inhibitor	fluorescence	with preincubation	IC50	1.02 µM
NC(=O)c1cccnc1	ART1	enzyme activity	inhibitor	fluorescence	–	Ki	8300 µM
CN(C)c1ccc2cc(C(=O)N[C@@H](CCCN=C(N)CCl)C(=O)NCc3ccccc3)ccc2c1	PADI4	enzyme activity	inhibitor	fluorescence	with preincubation	IC50	2.86 µM
O=C(O)CCc1ccccc1	Inward rectifier potassium channel 2 (KCNJ2, Homo sapiens, UniProt P63252)	binding	–	MST	–	Kd	2110 µM
Nc1ncnc2c1ncn2[C@@H]1O[C@H](COP(=O)(O)OP(=O)(O)OC[C@H]2OC(O)[C@H](O)[C@@H]2O)[C@@H](O)[C@H]1O (some centres unmarked)	ART1	enzyme activity	inhibitor	fluorescence	–	Ki	4900 µM
Nc1nc2c(ncn2[C@@H]2O[C@H](COP(=O)(O)O)[C@@H](O)[C@H]2O)c(=O)[nH]1	GUK1	binding	–	ITC	–	Kd	39 µM
CC[C@H](C)[C@H](NC(=O)[C@H](CCC(=O)O)NC(=O)[C@H](CO)NC(=O)[C@@H](NC(=O)[C@@H](N)CO)C(C)C)C(=O)N[C@@H](CCC(N)=O)C(=O)N[C@@H](CC(C)C)C(=O)N[C@@H](CCSC)C(=O)N[C@@H](Cc1cnc[nH]1)C(=O)N[C@@H](CC(N)=O)C(=O)N[C@@H](CC(C)C)C(=O)NCC(=O)N[C@@H](CCCCN)C(=O)N[C@@H](Cc1cnc[nH]1)C(=O)N[C@@H](CC(C)C)C(=O)N[C@@H](CC(N)=O)C(=O)N[C@@H](CO)C(=O)N[C@@H](CCSC)C(=O)N[C@@H](CCC(=O)O)C(=O)N[C@@H](CCCNC(=N)N)C(=O)N[C@H](C(=O)N[C@@H](CCC(=O)O)C(=O)N[C@@H](Cc1c[nH]c2ccccc12)C(=O)N[C@@H](CC(C)C)C(=O)N[C@@H](CCCNC(=N)N)C(=O)N[C@@H](CCCCN)C(=O)N[C@@H](CCCCN)C(=O)N[C@@H](CC(C)C)C(=O)N[C@@H](CCC(N)=O)C(=O)N[C@@H](CC(=O)O)C(=O)N[C@H](C(=O)N[C@@H](Cc1cnc[nH]1)C(=O)N[C@@H](CC(N)=O)C(=O)N[C@@H](Cc1ccccc1)C(N)=O)C(C)C)C(C)C	Albumin (ALB, Bos taurus, UniProt P02769)	binding	–	BLI	–	Kd	1.61 µM
N#CSCc1cc(=O)oc2cc(O)ccc12	CA9	enzyme activity	inhibitor	stopped-flow	–	Ki	0.0274 µM
O=C(NCc1cn(-c2ccc([N+](=O)[O-])cc2)nn1)c1ccc(=O)oc1	CA9	enzyme activity	inhibitor	stopped-flow	–	Ki	7.5 µM
N#CSCCCCOc1ccc2c(-c3ccccc3)cc(=O)oc2c1	CA9	enzyme activity	inhibitor	stopped-flow	–	Ki	0.258 µM
O=C(OCc1cn(-c2ccc(Cl)cc2)nn1)c1ccc(=O)oc1	CA9	enzyme activity	inhibitor	stopped-flow	–	Ki	21.9 µM
N=C(CCl)NCCC[C@H](NC(=O)c1cnc2cc(Br)ccc2c1)C(=O)NCc1ccccc1	PADI4	enzyme activity	inhibitor	fluorescence	with preincubation	IC50	0.409 µM
Cc1ccc(-n2cc(CNC(=O)c3ccc(=O)oc3)nn2)cc1	CA9	enzyme activity	inhibitor	stopped-flow	–	Ki	14.5 µM
Nc1ncnc2c1ncn2[C@@H]1O[C@H](CO[P@](=O)(O)O[P@](=O)(O)O[P@@](=O)(O)S)[C@@H](O)[C@H]1O	GUK1	binding	–	ITC	–	Kd	40 µM
